High-throughput results deposited in PubChem BioAssay by several laboratories.
Shown are actives, neighbours in structure and some others; about 4.1% of the full set was active somewhere.
KCNQ1 inh – inhibitors of human KCNQ1 channel, primary screen, cell-based, thallium flux, high-throughput; Potassium voltage-gated channel subfamily KQT member 1 (Homo sapiens), P51787; CHO-K1 KCNQ1, FluxOR thallium flux fluorescence; hits give high values; B-score at 10 µM; actives 1.3% (n = 310,000); AID 2642, 2010;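 active = compounds whose thallium flux B-score, printed positive for inhibition, exceeds three library SD while starting fluorescence stays within three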;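 also: channel opened by potassium depolarization with thallium stimulus after 20 min compound exposure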
KCNK3 block – human KCNK3 channel inhibitors, primary screen, CHO cells, FluxOR thallium flux, B-score; FluxOR fluorescence; hits give low values; B-score at 10 µM; actives 0.84% (n = 340,000);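 active = B-score under library mean minus 4 SD, starting fluorescence ratio at most library mean plus 5 SD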;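 also: more negative B-score means stronger inhibition of thallium flux through KCNK3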
KCNK9 block – KCNK9 potassium channel inhibitors, primary screen, HEK293 cells, thallium flux; Potassium channel subfamily K member 9 (Homo sapiens), Q9NPC2; FluxOR thallium flux fluorescence; hits give low values; B-score at 10 µM; actives 1.2% (n = 310,000); AID 488922, 2010;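 active = ratio B-score over 3 SD below the library mean, with starting fluorescence within 5 SD of its mean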;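 also: negative B-score means less thallium flux so channel inhibition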
KCC2 mod – KCC2 cotransporter modulators, thallium flux, primary screen, cell-based, HEK293 KCC2, FluoZin-2 fluorescence, MLSMR. KCC2 cells, thallium flux FluoZin-2 fluorescence. Solute carrier family 12 member 5 (Homo sapiens), Q9H2X9. actives 2.2% (n = 190,000). B-score of Tl+ flux slope (higher = more flux/activation; lower = inhibition) at 10 µM. AID 1456, 2008;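 active = thallium flux slope and its plate-corrected score both differing from the plate sample mean at a set confidence after two filtering rounds, in either direction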;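 also: slope of fluorescence scaled to starting intensity during 10 to 20 s after thallium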
KCNQ1 act – potentiators or activators of KCNQ1 channel, primary screen, cell-based, thallium flux, high-throughput; Potassium voltage-gated channel subfamily KQT member 1 (Homo sapiens), P51787; actives 0.35% (n = 310,000); CHO-K1 KCNQ1, thallium flux FluxOR fluorescence; hits give high values; B-score at 10 µM;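 active = fluorescence ratio B-score, a plate-corrected score, at least three library SD, with initial intensity B-score within 5 SD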
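Assay system: CHO-K1 cells stably expressing KCNQ1; Medium: assay buffer with matched DMSO; Also added: K+/Tl+ depolarizing stimulus; Dosing: single dose; Timing: dye 90 min, compound 20 min, room temperature; Measured by: kinetic FluxOR thallium fluorescence, 10-s 1-Hz baseline, 110-s post-stimulus read; Read-out: peak-minus-minimum fluorescence over initial fluorescence, negative-control normalized, B-scored.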
hERG protect – hERG rescue from dofetilide block, primary screen, cell-based, CHO-hERG, FluxOR thallium flux, dofetilide IC70. Voltage-gated inwardly rectifying potassium channel KCNH2 (Homo sapiens), Q12809. dofetilide IC70 present. activation (rescue from dofetilide block), less the hit threshold, % at 10 µM. actives 0.51% (n = 310,000). AID 1511, 2009;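 active = activation above the mean of controls blocked by dofetilide plus 5 SD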;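 also: thallium influx through hERG after potassium depolarization seen as dye fluorescence rise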
KCNK3 confirm – retest of human KCNK3 channel inhibitors, confirmation, CHO cells, FluxOR thallium flux, triplicate | shares compounds with KCNK3 block | FluxOR fluorescence; 0% buffer, 100% carvedilol maximal block | ratio percent of control, % at 10 µM | actives 99% (n = 2,400);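 active = ratio percent of control, averaged over triplicates, above buffer control mean plus 5 SD, cut at about 64% in these data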;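 also: ratio is the fluorescence rise from min to max over baseline after thallium stimulus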
KCNK3 noninduced – thallium flux inhibition in non-induced cells, primary screen, counter-screen for KCNK3 inhibitor project, cell-based, non-induced KCNK3 line, FluxOR thallium, triplicate. thallium flux ratio (lower = more inhibition) at 10 µM. actives 40% (n = 2,400). shares compounds with KCNK3 block. non-induced KCNK3 parental cells; hits give low values. AID 651747, 2012;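 active = thallium flux ratio, averaged over three wells, more than 5 SD below the buffer control mean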;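 also: host cells are CHO cells without KCNK3 induction; ratio is peak minus trough fluorescence over baseline then normalized to buffer controls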
* = called active by the depositor; i = inactive; · = no result given.

SMILES	KCNQ1 inh	KCNK3 block	KCNK9 block	KCC2 mod	KCNQ1 act	hERG protect	KCNK3 confirm	KCNK3 noninduced
COc1ccc(NC(=O)c2sc(SCc3ccccc3)nc2N)cc1	i	i	i	-1.1	i	3.0	·	·
COc1cccc(NC(=O)c2cc3ccccc3o/c2=N\O)c1	i	-8.74*	i	·	i	-22.8	124.7*	0.13*
O=C(OCC(=O)N1CCc2ccccc2C1)c1ccc(F)cc1Cl	·	i	·	·	·	·	·	·
CC(C)(C)C(=O)C(C(c1ccccc1)N1CCOCC1)N1CCOCC1 (centres undefined)	·	i	·	·	·	·	·	·
CCOC(=O)C1(Cc2ccccc2)CCCCCC1=O (centres undefined)	·	i	·	·	·	·	·	·
O=C(C1CCCCC1)N1CCN(c2ccnc3cc(Cl)ccc23)CC1	i	-8.81*	i	-1.31	i	-21.1	115.0*	i
C/[N+]([O-])=C/c1c(OCc2ccccc2)ccc2ccccc12	i	i	i	·	i	-6.8	·	·
Cc1ccsc1CN(C)C(=O)c1ccc(Oc2ccccc2)cc1	i	-9.92*	-7.51*	·	i	-15.8	113.3*	i
O=C(/C=C/c1cccs1)Nc1nc(-c2ccccc2)cs1	i	i	i	·	i	-14.9	·	·
Cc1cccc(Nc2nc(N)c([N+](=O)[O-])c(N3CC(C)OC(C)C3)n2)c1 (centres undefined)	i	-8.96*	i	·	i	-10.1	88.3*	i
CC1CCN(S(=O)(=O)c2ccc3ncn(CC(=O)N(C)Cc4ccccc4)c(=O)c3c2)CC1	i	-12.6*	i	·	i	-2.1	72.3*	i
C[C@H]1CN([C@@H](C)CO)C(=O)c2cccc(NS(=O)(=O)c3ccc(Cl)cc3)c2O[C@@H]1CN(C)CC1CCCCC1	·	i	·	·	·	·	·	·
Cc1ccc(C(=O)O/N=C(\N)Cc2cccs2)c(Cl)c1	i	i	i	·	i	-6.0	·	·
Cc1cccc(OCCOC(=O)c2c(-c3ccccc3)noc2C)c1	i	-13.2*	i	·	i	-6.7	108.0*	i
COC(=O)COc1ccc(S(=O)(=O)Nc2ccc3c(c2)OCO3)cc1Cl	i	-9.75*	i	-1.47	i	-17.7	97.7*	i
Cc1ccc(NC(=O)[C@@H]2CCCN2S(=O)(=O)c2ccc(Cl)cc2)cc1	·	i	·	·	·	·	·	·
COc1ccc(CCN(Cc2nc(-c3ccccc3)no2)Cc2nc(-c3ccccc3)no2)cc1OC	i	-9.15*	i	·	i	-7.1	91.7*	i
CS(=O)(=O)N(Cc1nc(-c2ccc(F)cc2)no1)c1ccccc1Cl	·	i	·	·	·	·	·	·
COc1ccc(C(=O)CC(Nc2ccc([N+](=O)[O-])cc2)c2ccc(Cl)cc2)cc1 (centres undefined)	12*	-9.14*	-6.66*	·	i	-19.0	132.0*	0.135*
Cc1cc2oc(=O)cc(CN(C)Cc3cccc(F)c3)c2cc1Cl	i	-10.9*	i	·	i	-11.4	99.7*	i
COC(=O)C1Cc2ccccc2CN1S(=O)(=O)c1ccc(F)cc1 (centres undefined)	i	i	i	·	i	-8.6	·	·
CCOc1cccc(C(=O)Nc2cccc(-c3nnc(-c4ccccc4)o3)c2)c1	i	-10.7*	i	·	i	-3.4	121.0*	0.14*
CC(C)c1ccc(S(=O)(=O)Nc2ccc3c(c2)OCO3)cc1	·	-11.4*	·	·	·	·	122.0*	i
